How the values were obtained:
[1] = Cytotoxicity against mouse RAW264.7 cells assessed as cellular metabolic activity at 50 uM after 48 hrs by MTT assay relative to control; format: ADME, cell-based; details: read-out: Activity
Method in brief: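 RAW264.7 cells at 5 × 10^4 cells/mL exposed to 50 μM test agent (DMSO solution) for 48 h. MTT then added at 5 mg/mL in sterile PBS for 4 h; formazan dissolved in DMSO and absorbance read at 490 nm. Triplicate treatments.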

[2] = test system: RAW264.7; assay: Anti-inflammatory activity in mouse RAW264.7 cells assessed as inhibition of LPS-induced NO production preincubated for 30 mins followed by LPS stimulation and measured after 24 hrs by Griess reagent based colorimetric method; format: functional, cell-based
Method in brief: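 RAW264.7 murine macrophages in DMEM with 10% supplement, 37 °C, 5% CO2, grown 24 h before treatment. Test agents at several concentrations added 30 min before 1 μg/mL LPS (or no LPS). After 24 h, supernatant mixed with Griess reagents I and II; absorbance at 560 nm. IC50 derived only where cell activity at 50 μM stayed ≥50%. L-NIL as positive control.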

SMILES	viability at 48 h, 50 µM [1]	IC50 [2]
C/C=C(\C)C(=O)OC[C@]1(O)[C@H]2C[C@H]2[C@]2(C)[C@@H]3CC4=C5[C@H](/C(=C(/C)C(=O)OC)C(=O)[C@H](O)[C@@]5(C)[C@@H]5C[C@H]45)[C@@]34OC(=O)C(COC(C)=O)=C4C[C@@H]12	< 50%	
COC(=O)/C(C)=C1\C(=O)[C@H](O)[C@]2(C)C3=C(C[C@@H]4[C@]5(OC(=O)C(CO)=C5C[C@H]5[C@H](COC(C)=O)[C@H]6C[C@H]6[C@]45C)[C@H]31)[C@H]1C[C@H]12	97%	3.7 µM
COC(=O)CCC(=O)OCC1=C2C[C@H]3[C@](O)(COC(=O)/C=C(\C)CO)[C@H]4C[C@H]4[C@]3(C)[C@@H]3CC4=C5[C@H](/C(=C(\C)C(=O)OC)C(=O)[C@H](O)[C@@]5(C)[C@@H]5C[C@H]45)[C@]23OC1=O	71.5%	23.1 µM
CC1=C2C3=C4[C@](C)([C@@H]5C[C@@H]5[C@@]4(O)C[C@@H]4[C@]35OC(=O)C3=C5C[C@H]5[C@](O)(COC(=O)/C=C(\C)COC(=O)CCC(=O)OC3)[C@H]3C[C@H]3[C@]45C)[C@@H](O)[C@@]2(O)OC1=O	< 50%	
COC(=O)/C(C)=C1\C(=O)[C@H](O)[C@@]2(C)[C@@H]3C[C@@H]3[C@@]34CCC5=C6C3=C(C(=O)[C@H](O)[C@@]6(C)[C@@H]3C[C@H]53)[C@](C)(C(=O)OC)[C@@H]1[C@@]24O	< 50%	
COC(=O)/C(C)=C1/C(=O)[C@H](O)[C@]2(C)C3=C(C[C@@H]4[C@]5(OC(=O)C6=C5C[C@H]5[C@](O)(COC(=O)/C(C)=C/COC(=O)CCC(=O)OC6)[C@H]6C[C@H]6[C@]45C)[C@H]31)[C@H]1C[C@H]12	66.5%	25.5 µM
CO[C@@]12OC(=O)C(C)=C1C1=C3[C@](C)([C@@H]4C[C@@H]4[C@@]3(O)C[C@@H]3[C@]14OC(=O)C1=C4C[C@H]4[C@](O)(COC(=O)/C(C)=C/COC(=O)CCC(=O)OC1)[C@H]1C[C@H]1[C@]34C)[C@H]2O	< 50%	
CC(=N)NCCCC[C@H](N)C(=O)O [L-NIL]	93.3%	7 µM
C/C=C(\C)C(=O)OC[C@]1(O)[C@H]2C[C@H]2[C@]2(C)[C@@H]3C[C@@]4(O)C5=C(C6=C(C)C(=O)O[C@]6(O)[C@H](O)[C@@]5(C)[C@@H]5C[C@@H]54)[C@@]34OC(=O)C(COC(C)=O)=C4C[C@@H]12 [SARCANDROLIDE D]	< 50%	
COC(=O)/C(C)=C1\C(=O)[C@H](O)[C@]2(C)C3=C(C[C@@H]4[C@]5(OC(=O)C6=C5C[C@H]5[C@](O)(COC(=O)/C(C)=C/COC(=O)CCC(=O)OC6)[C@H]6C[C@H]6[C@]45C)[C@H]31)[C@H]1C[C@H]12 [SHIZUKAOL B]	55.4%	> 50 µM
COC(=O)/C(C)=C1\C(=O)[C@H](O)[C@]2(C)C3=C(C[C@@H]4[C@]5(OC(=O)C6=C5C[C@H]5[C@](O)(COC(=O)/C=C(\C)COC(=O)CCC(=O)OC6)[C@H]6C[C@H]6[C@]45C)[C@H]31)[C@H]1C[C@H]12 [SHIZUKAOL F]	53.1%	> 50 µM
CC1=C2C3=C4[C@@](C)(C(=O)[C@@]2(O)OC1=O)[C@@H]1C[C@@H]1[C@@]4(O)C[C@@H]1[C@]32OC(=O)C3=C2C[C@H]2[C@](O)(COC(=O)/C(C)=C/COC(=O)CCC(=O)OC3)[C@H]3C[C@H]3[C@]12C [SPICACHLORANTIN B]	< 50%	
